From ChEMBL document CHEMBL5634116, “Strategies for developing retinoic acid receptor alpha-selective antagonists as novel agents for male contraception” (Eur J Med Chem, 2023) come the findings set out here.

Converted amounts (≈) assume the structure as drawn. The source made the active and inactive calls. The rule behind the calls is not given here. Where only a bound is given, the exact number is not on record here.

In data set [1] the test system is Mus musculus. Description: Effect on spermatogenesis in CD-1 mouse assessed as testicular weight at 5 mg/kg/day, po for 7 days measured on day 1 post-cessation of drug treatment (reference value: 0.12 +/- 0.01 g). Type of data set: functional. Particulars: time 8 day.
In data set [2] the test system is Mus musculus. Description: Effect on spermatogenesis in CD-1 mouse assessed as sperm count at 5 mg/kg/day, po for 7 days measured on day 1 post-cessation of drug treatment by hemocytometry (reference value: 55.50 +/- 8.18 x 10^6No_unit). As to conditions: time 8 day. Type of data set: functional.
Data set [3] addresses T1, Retinoic acid receptor beta (Homo sapiens, UniProt P10826).
T1 sequence (P10826 whole entry): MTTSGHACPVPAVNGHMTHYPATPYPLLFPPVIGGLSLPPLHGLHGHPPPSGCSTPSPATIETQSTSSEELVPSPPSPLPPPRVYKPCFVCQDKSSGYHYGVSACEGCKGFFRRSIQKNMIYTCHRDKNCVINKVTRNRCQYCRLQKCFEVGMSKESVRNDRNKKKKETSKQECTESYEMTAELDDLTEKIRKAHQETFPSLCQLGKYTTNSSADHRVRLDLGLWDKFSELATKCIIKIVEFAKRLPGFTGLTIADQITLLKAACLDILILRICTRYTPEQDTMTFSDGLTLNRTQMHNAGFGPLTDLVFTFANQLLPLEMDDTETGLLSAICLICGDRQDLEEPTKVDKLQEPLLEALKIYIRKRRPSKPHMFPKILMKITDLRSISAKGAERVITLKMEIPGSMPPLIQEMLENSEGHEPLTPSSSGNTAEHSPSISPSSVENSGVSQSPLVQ
Briefly: Agonist activity at recombinant human RAR-beta expressed in mammalian cells by luciferase reporter gene based transactivation assay. The format is cell-based. The gist of the method: (§1)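 Human RAR-subtype luciferase reporter cells (RARE-driven). Compounds in DMSO (final 0.4%) tested as 8-point dose response in triplicate. Incubated overnight at 37 °C in 5% CO2, then detection reagent 30 min at r.t. and luminescence measured. EC50 by four-parameter logistic fit, mean ± SEM from geometric mean of log EC50 across independent experiments.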
Background: Reporter assays use an easily measured gene product as a stand-in for the process of interest.

Data set [4] has as its target T2, Retinoic acid receptor gamma (Homo sapiens, UniProt P13631).
T2 sequence (P13631 whole entry): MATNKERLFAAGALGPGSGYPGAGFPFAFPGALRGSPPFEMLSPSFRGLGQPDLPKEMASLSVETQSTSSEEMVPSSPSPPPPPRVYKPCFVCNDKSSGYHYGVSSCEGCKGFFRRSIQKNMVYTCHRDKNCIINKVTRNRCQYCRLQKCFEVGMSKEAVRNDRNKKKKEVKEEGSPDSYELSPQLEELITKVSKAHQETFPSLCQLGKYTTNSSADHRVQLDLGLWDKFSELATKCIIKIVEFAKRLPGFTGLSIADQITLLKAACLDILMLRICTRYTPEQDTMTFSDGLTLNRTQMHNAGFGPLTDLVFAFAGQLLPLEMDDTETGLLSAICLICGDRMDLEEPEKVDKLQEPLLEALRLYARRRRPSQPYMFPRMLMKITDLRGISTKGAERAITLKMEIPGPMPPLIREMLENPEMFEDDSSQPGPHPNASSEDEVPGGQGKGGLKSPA
Briefly: Agonist activity at recombinant human RAR-gamma expressed in mammalian cells by luciferase reporter gene based transactivation assay. The format is cell-based. The gist of the method:
as §1

The target of data set [5] is T1, Retinoic acid receptor beta. Briefly: Antagonist activity at recombinant human RAR-beta expressed in mammalian cells in presence of ATRA by luciferase reporter gene based transactivation assay. Type of data set: cell-based.
Data set [6] concerns the target T2, Retinoic acid receptor gamma. Description: Antagonist activity at recombinant human RAR-gamma expressed in mammalian cells in presence of ATRA by luciferase reporter gene based transactivation assay. Type of data set: cell-based. The gist of the method: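 Compounds 8-point dose response in triplicate, DMSO final 0.4%; overnight at 37 °C, 5% CO2; luminescence after 30 min detection reagent. IC50 by four-parameter logistic fit; agonist-free wells set background.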

Data set [7] in a line: Solubility of compound in PBS at pH 7.4. Type of data set: physicochemical. As to conditions: buffer. A digest of the protocol:
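Solubility measured in PBS, pH 7.4.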

Data set [8] can be described thus: Partition coefficient, logD of compound in 1-octanol/PBS at pH 7.4. Particulars: octanol/water. Type of data set: physicochemical. The gist of the method: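 Distribution between 1-octanol and PBS at pH 7.4; log D reported.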
Data set [9] can be described thus: Metabolic stability in CD-1 mouse liver microsomes assessed as compound remaining in presence of NADPH measured for 60 mins at 10^-6 M. Type of data set: ADME, Microsome. As to conditions: dose 1 10^-6M, read-out: Stability. (In general: Microsomes from liver hold many membrane-bound enzymes, among them those of drug oxidation.)
Data set [10] in a line: Drug uptake in CD-1 mouse plasma at 10 mg/kg, po measured for 30 mins by LC-MS/MS analysis. Type of data set: ADME, organism-based. As to conditions: in vivo, 0.5 h. The gist of the method: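 Male CD-1 mice, 6-8 weeks, single oral dose 10 mg/kg in 80% Carbitol/20% saline (1.75 mg/ml). Sets of 3 mice bled and euthanized at 5, 15, 30 min to 24 h; plasma frozen ≤ −20 °C, acetonitrile-precipitated with internal standard, analysed by isocratic LC-MS/MS against calibration standards. Mean ± S.D. of 3 animals.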

In data set [11] the test system is Mus musculus. Briefly: Effect on spermatogenesis in CD-1 mouse assessed as sperm count at 5 mg/kg/day, po for 7 days measured after 4 weeks post-cessation of drug treatment by hemocytometry. The format is functional. Particulars: time 5 weeks.
Data set [12] concerns Mus musculus. Briefly: Effect on spermatogenesis in CD-1 mouse assessed as spermatids in abnormal stage IX tubules at 5 mg/kg/day, po for 7 days measured after 4 weeks post-cessation of drug treatment by hematoxylin counter-staining based analysis. The format is functional, organism-based. As to conditions: time 5.0 weeks.
Data set [13] deals with Mus musculus. Briefly: Effect on spermatogenesis in CD-1 mouse assessed as abnormal epididymal sperm morphology at 5 mg/kg/day, po for 7 days measured after 4 weeks post-cessation of drug treatment by hematoxylin counter-staining based analysis. The format is functional, organism-based. As to conditions: time 5.0 weeks.
In data set [14] the test system is Mus musculus. Description: Effect on spermatogenesis in CD-1 mouse assessed as abnormality in spermatid release at 5 mg/kg/day, po for 7 days measured after 4 weeks post-cessation of drug treatment by hematoxylin counter-staining based analysis. Type of data set: functional, organism-based. As to conditions: time 5.0 weeks.
In data set [15] the test system is Mus musculus. Description: Effect on spermatogenesis in CD-1 mouse assessed as abnormal stage IX tubules at 10 mg/kg/day, po for 2 weeks measured measured after 4 weeks post-cessation of drug treatment by hematoxylin counter-staining based analysis. As to conditions: time 6.0 weeks. Type of data set: functional, organism-based. A digest of the protocol: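 CD1 males given 10 mg/kg/day orally for 2 weeks dissolved in 20% aqueous Kollisolv (n = 10 per time point); vehicle-only controls n = 5. Testes collected one day or 4 weeks after cessation, fixed in 4% paraformaldehyde or Bouin's, paraffin-embedded, PAS-stained with hematoxylin counterstain and tubules staged by bright-field microscopy.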

Data set [16] concerns Mus musculus. Briefly: Effect on spermatogenesis in CD-1 mouse assessed as reduction in sperm count administered as Carbitol formulation at 10 mg/kg/day, po for 28 days consecutively measured on day 1 post-cessation of drug treatment by hemocytometry relative to control. Type of data set: functional. More on the design: scale not given: the % may be the effect or the level left. Particulars: time 29 day.

The EC50 is the concentration at which the effect is half-maximal. In general, IC50 refers to the concentration that inhibits the measured activity by half. In general, solubility refers to the concentration that dissolves in the medium under given conditions. As usually defined, the logD is the decadic logarithm of the distribution of all forms, ionised or not, between an organic phase and buffer at a given pH. In the case of `Cc1ccc(C2=CC(C)(C)Oc3ccc(C(=O)Nc4ccc(C(=O)O)cc4)cc32)cc1`, the Activity is on record as 0.11 g in the data set on Mus musculus [1], 24.5 10^6No_unit in the data set on Mus musculus [2], 54.9 10^6No_unit in the data set on Mus musculus [11] and about 73% with Mus musculus [16]. For the same compound, the values for the EC50 in [3] and in [4] were 75 nM and 520 nM, respectively. Moreover, the values for the IC50 in data set [5] and in data set [6] were over 3300 nM and 310 nM, respectively. Further, the solubility in data set [7] is 4.2 µM (≈ 1.74 µg/mL). In data set [8], this compound had a logD of 3.35. Moreover, the remaining at 1 h, 1 µM in data set [9] came out at 100%. Also, in [10], the Drug uptake result is given as “Active”. For the same compound, the result in the data set on Mus musculus [12], in the data set on Mus musculus [13], with Mus musculus [14] and in the data set on Mus musculus [15] was inactive.
